Data taken from ChEMBL document CHEMBL5260840 (J Med Chem, 2019).
Calls of active or inactive are those of the source. The rule behind the calls is not given here.

Experiments:
[1] = biological target: T1, Von Hippel-Lindau disease tumor suppressor/Elongin B/Elongin C (Homo sapiens) (UniProt P40337+Q15370+Q15369); test: Co-operative binding affinity to 6His-tagged human VHL/ElonginC/ElonginB expressed in Escherichia coli BL21 (DE3) cells assessed as maximal intensity in the presence of BRD9-BD as complex with compound incubated for 1 hrs by AlphaLISA proximity assay
[2] = Stability in CD-1 mouse liver microsomes at 0.5 uM measured upto 30 mins in the presence of NADPH; type: ADME, Microsome; conditions: 0.5 h
[3] = biological target: T2, von Hippel-Lindau disease tumor suppressor/Bromodomain-containing protein 7 (Homo sapiens) (UniProt Q9NPI1+P40337); test: PROTAC activity at VHL/BRD7 in human Ri-1 cells assessed as remaining BRD7 protein level at 100 nM incubated for 2 hrs by Western blot analysis relative to control; type: cell-based
How it was run: (§1)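 Ri-1 cells exposed to compound for the stated time before harvest; BRD9, BRD7 and β-actin measured by Western blot, band intensities quantified and set against DMSO-treated control.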

[4] = biological target: T3, von Hippel-Lindau disease tumor suppressor/Bromodomain-containing protein 9 (Homo sapiens) (UniProt Q9H8M2+P40337); test: PROTAC activity at VHL/BRD9 in human Ri-1 cells assessed as remaining BRD9 protein level at 10 nM incubated for 8 hrs by Western blot analysis relative to control; type: cell-based; how it was run: as §1
[5] = biological target: T2, von Hippel-Lindau disease tumor suppressor/Bromodomain-containing protein 7 (Homo sapiens); test: PROTAC activity at VHL/BRD7 in human Ri-1 cells assessed as remaining BRD7 protein level at 10 nM incubated for 8 hrs by Western blot analysis relative to control; type: cell-based; how it was run: as §1
[6] = biological target: T2, von Hippel-Lindau disease tumor suppressor/Bromodomain-containing protein 7 (Homo sapiens); test: PROTAC activity at VHL/BRD7 in human Ri-1 cells assessed as remaining BRD7 protein level at 100 nM incubated for 48 hrs by Western blot analysis relative to control; type: cell-based; how it was run: as §1
[7] = biological target: T3, von Hippel-Lindau disease tumor suppressor/Bromodomain-containing protein 9 (Homo sapiens); test: PROTAC activity at VHL/BRD9 in human Ri-1 cells assessed as remaining BRD9 protein level at 100 nM incubated for 1 hrs by Western blot analysis relative to control; type: cell-based; how it was run: as §1
[8] = biological target: T2, von Hippel-Lindau disease tumor suppressor/Bromodomain-containing protein 7 (Homo sapiens); test: PROTAC activity at VHL/BRD7 in human Ri-1 cells assessed as remaining BRD7 protein level at 0.1 nM incubated for 8 hrs by Western blot analysis relative to control; type: cell-based
[9] = biological target: T3, von Hippel-Lindau disease tumor suppressor/Bromodomain-containing protein 9 (Homo sapiens); test: PROTAC activity at VHL/BRD9 in human Ri-1 cells assessed as BRD9 protein degradation at 100 nM incubated for 4 hrs by MS proteomics analysis; type: cell-based
How it was run: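 RI-1 cells treated in triplicate with compound (100 nM) or DMSO for 4 h; whole-cell proteome quantified by MS (6273 proteins), fold change versus control with t-test P-values.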

[10] = biological target: T2, von Hippel-Lindau disease tumor suppressor/Bromodomain-containing protein 7 (Homo sapiens); test: PROTAC activity at VHL/BRD7 in human Ri-1 cells assessed as remaining BRD7 protein level at 10000 nM incubated for 2 hrs by Western blot analysis relative to control; type: cell-based; how it was run: as §1
[11] = biological target: T1, Von Hippel-Lindau disease tumor suppressor/Elongin B/Elongin C (Homo sapiens); test: Negative co-operative binding affinity to 6His-tagged human VHL/ElonginC/ElonginB expressed in Escherichia coli BL21 (DE3) cells assessed as total gibb's free energy change in the presence of BRD9-BD as complex with compound by ITC analysis
[12] = biological target: T2, von Hippel-Lindau disease tumor suppressor/Bromodomain-containing protein 7 (Homo sapiens); test: PROTAC activity at VHL/BRD7 in human Ri-1 cells assessed as remaining BRD7 protein level at 100 nM incubated for 30 mins by Western blot analysis relative to control; type: cell-based; how it was run: as §1
[13] = biological target: T2, von Hippel-Lindau disease tumor suppressor/Bromodomain-containing protein 7 (Homo sapiens); test: PROTAC activity at VHL/BRD7 in human Ri-1 cells assessed as remaining BRD7 protein level at 100 nM incubated for 1 hrs by Western blot analysis relative to control; type: cell-based; how it was run: as §1
[14] = biological target: T2, von Hippel-Lindau disease tumor suppressor/Bromodomain-containing protein 7 (Homo sapiens); test: PROTAC activity at VHL/BRD7 in human Ri-1 cells assessed as remaining BRD7 protein level at 10 nM incubated for 24 hrs by Western blot analysis relative to control; type: cell-based
[15] = biological target: T3, von Hippel-Lindau disease tumor suppressor/Bromodomain-containing protein 9 (Homo sapiens); test: PROTAC activity at VHL/BRD9 in human Ri-1 cells assessed as remaining BRD9 protein level at 1 uM incubated for 2 hrs by Western blot analysis relative to control; type: cell-based; how it was run: as §1
[16] = biological target: T3, von Hippel-Lindau disease tumor suppressor/Bromodomain-containing protein 9 (Homo sapiens); test: PROTAC activity at VHL/BRD9 in human Ri-1 cells assessed as BRD9 protein degradation in the presence of MLN4924 by Western blot analysis; type: cell-based; how it was run: as §1
[17] = biological target: T3, von Hippel-Lindau disease tumor suppressor/Bromodomain-containing protein 9 (Homo sapiens); test: PROTAC activity at VHL/BRD9 in human Ri-1 cells assessed as remaining BRD9 protein level at 100 nM incubated for 8 hrs by Western blot analysis relative to control; type: cell-based; how it was run: as §1
[18] = biological target: T2, von Hippel-Lindau disease tumor suppressor/Bromodomain-containing protein 7 (Homo sapiens); test: PROTAC activity at VHL/BRD7 in human Ri-1 cells assessed as remaining BRD7 protein level at 10 nM incubated for 4 hrs by Western blot analysis relative to control; type: cell-based
[19] = Stability in mouse plasma at 10 uM measured upto 180 mins by UPLC-MS/MS analysis; type: ADME, cell-free; conditions: 3 h
[20] = biological target: T3, von Hippel-Lindau disease tumor suppressor/Bromodomain-containing protein 9 (Homo sapiens); test: PROTAC activity at VHL/BRD9 in human Ri-1 cells assessed as remaining BRD9 protein level at 10 nM incubated for 1 hrs by Western blot analysis relative to control; type: cell-based; how it was run: as §1
[21] = biological target: T2, von Hippel-Lindau disease tumor suppressor/Bromodomain-containing protein 7 (Homo sapiens); test: PROTAC activity at VHL/BRD7 in human Ri-1 cells assessed as remaining BRD7 protein level at 10 nM incubated for 30 mins by Western blot analysis relative to control; type: cell-based
[22] = biological target: T3, von Hippel-Lindau disease tumor suppressor/Bromodomain-containing protein 9 (Homo sapiens); test: PROTAC activity at VHL/BRD9 in human Ri-1 cells assessed as remaining BRD9 protein level at 100 nM incubated for 2 hrs by Western blot analysis relative to control; type: cell-based; how it was run: as §1
[23] = Stability in human liver microsomes at 0.5 uM measured upto 30 mins in the presence of NADPH; type: ADME, Microsome; conditions: 0.5 h
[24] = biological target: T3, von Hippel-Lindau disease tumor suppressor/Bromodomain-containing protein 9 (Homo sapiens); test: PROTAC activity at VHL/BRD9 in human Ri-1 cells assessed as remaining BRD9 protein level at 10 nM incubated for 24 hrs by Western blot analysis relative to control; type: cell-based; how it was run: as §1
EOL1 = test: Antiproliferative activity against human EOL1 cells assessed as inhibition of cell growth incubated for 7 days by CellTiterGlo assay; type: functional, cell-based; conditions: EOL1, 168 h
[25] = biological target: T3, von Hippel-Lindau disease tumor suppressor/Bromodomain-containing protein 9 (Homo sapiens); test: PROTAC activity at VHL/BRD9 in human Ri-1 cells assessed as BRD9 protein degradation in the presence of MG132 by Western blot analysis; type: cell-based; how it was run: as §1
[26] = biological target: T3, von Hippel-Lindau disease tumor suppressor/Bromodomain-containing protein 9 (Homo sapiens); test: PROTAC activity at VHL/BRD9 in human Ri-1 cells assessed as remaining BRD9 protein level at 10 nM incubated for 48 hrs by Western blot analysis relative to control; type: cell-based; how it was run: as §1
[27] = biological target: T2, von Hippel-Lindau disease tumor suppressor/Bromodomain-containing protein 7 (Homo sapiens); test: PROTAC activity at VHL/BRD7 in human HeLa cells assessed as remaining BRD7 protein level at 1 uM incubated for 4 hrs by Western blot analysis relative to control; type: cell-based
[28] = biological target: T2, von Hippel-Lindau disease tumor suppressor/Bromodomain-containing protein 7 (Homo sapiens); test: PROTAC activity at VHL/BRD7 in human Ri-1 cells assessed as remaining BRD7 protein level at 1 uM incubated for 2 hrs by Western blot analysis relative to control; type: cell-based
[29] = biological target: T2, von Hippel-Lindau disease tumor suppressor/Bromodomain-containing protein 7 (Homo sapiens); test: PROTAC activity at VHL/BRD7 in human Ri-1 cells assessed as remaining BRD7 protein level at 1 nM incubated for 2 hrs by Western blot analysis relative to control; type: cell-based
[30] = biological target: T2, von Hippel-Lindau disease tumor suppressor/Bromodomain-containing protein 7 (Homo sapiens); test: PROTAC activity at VHL/BRD7 in human Ri-1 cells assessed as remaining BRD7 protein level at 10 nM incubated for 48 hrs by Western blot analysis relative to control; type: cell-based; how it was run: as §1
[31] = biological target: T3, von Hippel-Lindau disease tumor suppressor/Bromodomain-containing protein 9 (Homo sapiens); test: PROTAC activity at VHL/BRD9 in human Ri-1 cells assessed as remaining BRD9 protein level at 100 nM incubated for 48 hrs by Western blot analysis relative to control; type: cell-based; how it was run: as §1

T2 sequence (P40337 whole entry, looked up): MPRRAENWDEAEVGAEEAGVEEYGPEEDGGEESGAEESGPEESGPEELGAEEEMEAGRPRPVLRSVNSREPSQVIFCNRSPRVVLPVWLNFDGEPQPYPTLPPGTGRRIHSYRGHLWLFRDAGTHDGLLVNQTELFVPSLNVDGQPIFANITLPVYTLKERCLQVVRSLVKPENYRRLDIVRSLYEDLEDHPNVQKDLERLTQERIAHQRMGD
T2 sequence (Q9NPI1 whole entry, looked up): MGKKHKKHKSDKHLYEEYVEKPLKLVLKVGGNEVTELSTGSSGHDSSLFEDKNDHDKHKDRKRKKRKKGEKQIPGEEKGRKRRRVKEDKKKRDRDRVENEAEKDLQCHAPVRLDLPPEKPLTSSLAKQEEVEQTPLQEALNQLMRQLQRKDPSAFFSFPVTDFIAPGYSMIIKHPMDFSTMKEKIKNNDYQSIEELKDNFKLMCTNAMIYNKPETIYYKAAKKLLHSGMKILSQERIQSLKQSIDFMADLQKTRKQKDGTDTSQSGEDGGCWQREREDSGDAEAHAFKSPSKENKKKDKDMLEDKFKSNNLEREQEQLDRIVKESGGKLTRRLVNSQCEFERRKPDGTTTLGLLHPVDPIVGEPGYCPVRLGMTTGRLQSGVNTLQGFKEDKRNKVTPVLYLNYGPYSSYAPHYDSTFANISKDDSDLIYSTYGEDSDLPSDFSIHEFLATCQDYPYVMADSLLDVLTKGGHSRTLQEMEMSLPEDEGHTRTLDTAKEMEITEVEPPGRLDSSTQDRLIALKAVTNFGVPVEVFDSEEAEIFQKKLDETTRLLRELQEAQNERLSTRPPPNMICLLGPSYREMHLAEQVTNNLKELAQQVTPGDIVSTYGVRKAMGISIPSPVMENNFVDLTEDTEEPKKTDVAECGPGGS
T3 sequence (P40337 whole entry, looked up): as the sequence (P40337 whole entry, looked up) above
T3 sequence (Q9H8M2 whole entry, looked up): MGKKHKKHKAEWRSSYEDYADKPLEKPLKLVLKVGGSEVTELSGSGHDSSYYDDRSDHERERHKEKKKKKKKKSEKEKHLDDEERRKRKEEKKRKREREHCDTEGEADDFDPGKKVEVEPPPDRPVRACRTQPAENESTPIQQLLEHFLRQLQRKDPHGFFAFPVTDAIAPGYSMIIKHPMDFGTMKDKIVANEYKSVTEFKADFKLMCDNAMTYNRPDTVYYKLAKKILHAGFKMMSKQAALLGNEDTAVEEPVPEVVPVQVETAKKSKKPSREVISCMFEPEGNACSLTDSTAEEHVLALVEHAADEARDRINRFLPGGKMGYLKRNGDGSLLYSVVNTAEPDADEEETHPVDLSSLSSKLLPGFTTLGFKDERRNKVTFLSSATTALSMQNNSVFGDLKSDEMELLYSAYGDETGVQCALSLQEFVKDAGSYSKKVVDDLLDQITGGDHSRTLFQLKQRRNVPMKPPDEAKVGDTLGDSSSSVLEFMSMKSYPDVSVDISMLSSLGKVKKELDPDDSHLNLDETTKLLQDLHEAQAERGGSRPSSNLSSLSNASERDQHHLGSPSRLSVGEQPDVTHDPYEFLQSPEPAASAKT
T1 sequence (P40337 whole entry, looked up): as the sequence (P40337 whole entry, looked up) above
T1 sequence (Q15369 whole entry, looked up): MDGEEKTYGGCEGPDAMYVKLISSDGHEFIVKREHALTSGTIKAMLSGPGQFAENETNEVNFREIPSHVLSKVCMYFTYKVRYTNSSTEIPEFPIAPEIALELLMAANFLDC
T1 sequence (Q15370 whole entry, looked up): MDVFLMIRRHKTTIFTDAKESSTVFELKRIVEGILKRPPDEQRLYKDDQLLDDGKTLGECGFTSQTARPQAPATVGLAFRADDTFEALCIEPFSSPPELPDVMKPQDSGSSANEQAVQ

## COc1cc(-c2cn(C)c(=O)c3cnccc23)cc(OC)c1CN1CCN(CCCCCOc2cc(-c3scnc3C)ccc2CNC(=O)[C@@H]2C[C@@H](O)CN2C(=O)[C@@H](NC(=O)C2(F)CC2)C(C)(C)C)CC1
[1]
  Activity: 1.47 10^6No_unit
[2]
  Stability: Stable
[3]
  Activity: 8%
[4]
  Activity: 14%
[5]
  Activity: 33%
[6]
  Activity: 3%
[7]
  Activity: 34%
[8]
  Activity: 109%
[9]
  Activity: Active
[10]
  Activity: 75%
[11]
  deltaG: -21.7 kcal/mol
[12]
  Activity: 40%
[13]
  Activity: 31%
[14]
  Activity: 38%
[15]
  Activity: 52%
[16]
  Activity: inactive
[17]
  Activity: 2%
[18]
  Activity: 42%
[19]
  Stability: Stable
[20]
  Activity: 64%
[21]
  Activity: 70%
[22]
  Activity: 21%
[23]
  Stability: Stable
[24]
  Activity: 17%
EOL1
  IC50: 3.39 nM
[25]
  Activity: inactive
[26]
  Activity: 2%
[27]
  Activity: 10%
[28]
  Activity: 10%
[29]
  Activity: 92%
[30]
  Activity: 12%
[31]
  Activity: 2%
